Measurements published in ChEMBL document CHEMBL4052602, “Sesquiterpenoids with Various Carbocyclic Skeletons from the Flowers of Chrysanthemum indicum” (J Nat Prod, 2017).
The source made the active and inactive calls. The calls are words filed in the database; no cut-off is given here.

Columns and labels:
Vero [1] = assay: Cytotoxicity against African green monkey Vero cells assessed as decrease in cell viability at 90 uM after 2 days by MTT assay; assay type: cell-based; settings: chlorocebus sabaeus, 48 h
[2] = system: Porcine epidemic diarrhea virus; assay: Antiviral activity against Porcine epidemic diarrhea virus infected in African green monkey Vero cells assessed as inhibition of virus-induced cytopathic effect at 40 uM after 3 days; assay type: functional
How it was run: (§1)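 Vero cells were inoculated with PEDV for 2 h, then treated with compound and incubated 3 days, with CPE inhibition as read-out. Screening was at 40 or 50 μM for non-cytotoxic compounds and at 20 μM for cytotoxic ones; the dose-response covered 20–90 μM. Azauridin was the positive control; mean ± SD, n = 3, versus virus-injected control.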

Vero [3] = assay: Cytotoxicity against African green monkey Vero cells assessed as decrease in cell viability at 70 uM after 2 days by MTT assay; assay type: cell-based; settings: chlorocebus sabaeus, 48 h
Vero [4] = assay: Cytotoxicity against African green monkey Vero cells assessed as decrease in cell viability at 20 to 80 uM after 2 days by MTT assay; assay type: cell-based; settings: chlorocebus sabaeus, 48 h
Vero [5] = assay: Cytotoxicity against African green monkey Vero cells assessed as decrease in cell viability at 80 uM after 2 days by MTT assay; assay type: cell-based; settings: chlorocebus sabaeus, 48 h
[6] = system: Porcine epidemic diarrhea virus; assay: Antiviral activity against Porcine epidemic diarrhea virus infected in African green monkey Vero cells assessed as inhibition of virus-induced cytopathic effect after 3 days; assay type: functional; how it was run: as §1
[7] = system: Porcine epidemic diarrhea virus; assay: Antiviral activity against Porcine epidemic diarrhea virus infected in African green monkey Vero cells assessed as decrease in spike protein expression levels at 45 uM after 24 hrs by Western blot analysis; assay type: functional
How it was run: (§2)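 PEDV-infected Vero cells were incubated with or without compound for 24 h; single-compound tests were at 40 or 45 μM, and a dose series at 80, 40, 20 and 10 μM. Cells were lysed and blotted with nucleocapsid and spike antibodies. Azauridin was the positive control; mean ± SD, n = 3, versus virus-injected control.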

[8] = system: Porcine epidemic diarrhea virus; assay: Antiviral activity against Porcine epidemic diarrhea virus infected in African green monkey Vero cells assessed as inhibition of virus-induced cytopathic effect at 20 to 90 uM after 3 days; assay type: functional; how it was run: as §1
[9] = system: Porcine epidemic diarrhea virus; assay: Antiviral activity against Porcine epidemic diarrhea virus infected in African green monkey Vero cells assessed as decrease in nucleocapsid expression levels at 45 uM after 24 hrs by Western blot analysis; assay type: functional
How it was run: (§3)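 Vero cells inoculated with PEDV, then incubated with or without compound (40 or 45 μM, or 10, 20, 40, 80 μM) for 24 h. Cells lysed and probed by Western blot with anti-nucleocapsid and anti-spike antibodies. Azauridin was the positive control. Values are relative to virus-infected control, mean ± SD (n = 3).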

Vero [10] = assay: Cytotoxicity against African green monkey Vero cells assessed as decrease in cell viability at 20 to 70 uM after 2 days by MTT assay; assay type: cell-based; settings: chlorocebus sabaeus, 48 h
[11] = system: Porcine epidemic diarrhea virus; assay: Antiviral activity against Porcine epidemic diarrhea virus infected in African green monkey Vero cells assessed as inhibition of virus-induced cytopathic effect at 20 uM after 3 days; assay type: functional; how it was run: as §1
[12] = system: Porcine epidemic diarrhea virus; assay: Antiviral activity against Porcine epidemic diarrhea virus infected in African green monkey Vero cells assessed as decrease in spike expression levels at 40 uM after 24 hrs by Western blot analysis; assay type: functional; how it was run: as §2
[13] = system: Porcine epidemic diarrhea virus; assay: Antiviral activity against Porcine epidemic diarrhea virus infected in African green monkey Vero cells assessed as decrease in spike protein synthesis levels after 24 hrs by DAPI staining-based fluorescence microscopy; assay type: functional
How it was run: (§4)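 Virus-injected Vero cells were incubated 24 h with compound at 80, 40 or 20 μM, or with azauridin (20 μM) as positive control. Cells were then fixed, permeabilized and stained with monoclonal antibody against spike (or nucleocapsid) protein for immunofluorescence, alongside noninjected cells.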

[14] = system: Porcine epidemic diarrhea virus; assay: Antiviral activity against Porcine epidemic diarrhea virus infected in African green monkey Vero cells assessed as decrease in nucleocapsid synthesis at 20 to 80 uM after 24 hrs by DAPI staining-based fluorescence microscopy; assay type: functional
How it was run: (§5)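 PEDV-infected Vero cells co-incubated with compound at 20, 40 or 80 μM for 24 h, with azauridin 20 μM as positive control. Cells fixed, permeabilized and stained with monoclonal antibody to nucleocapsid or spike. Antigen-expressing cells were scored by immunofluorescence and compared with uninfected and virus-infected controls.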

[15] = system: Porcine epidemic diarrhea virus; assay: Antiviral activity against Porcine epidemic diarrhea virus infected in African green monkey Vero cells assessed as decrease in nucleocapsid expression levels at 10 to 80 uM after 24 hrs by Western blot analysis; assay type: functional; how it was run: as §3
[16] = system: Porcine epidemic diarrhea virus; assay: Antiviral activity against Porcine epidemic diarrhea virus infected in African green monkey Vero cells assessed as decrease in spike protein synthesis at 20 to 80 uM after 24 hrs by DAPI staining-based fluorescence microscopy; assay type: functional; how it was run: as §4
[17] = system: Porcine epidemic diarrhea virus; assay: Antiviral activity against Porcine epidemic diarrhea virus infected in African green monkey Vero cells assessed as decrease in nucleocapsid expression levels at 40 uM after 24 hrs by Western blot analysis; assay type: functional; how it was run: as §3
[18] = system: Porcine epidemic diarrhea virus; assay: Antiviral activity against Porcine epidemic diarrhea virus infected in African green monkey Vero cells assessed as decrease in nucleocapsid synthesis after 24 hrs by DAPI staining-based fluorescence microscopy; assay type: functional; how it was run: as §5
[19] = system: Porcine epidemic diarrhea virus; assay: Antiviral activity against Porcine epidemic diarrhea virus infected in African green monkey Vero cells assessed as decrease in nucleocapsid expression levels after 24 hrs by Western blot analysis; assay type: functional; how it was run: as §3
[20] = system: Porcine epidemic diarrhea virus; assay: Antiviral activity against Porcine epidemic diarrhea virus infected in African green monkey Vero cells assessed as decrease in spike protein expression levels at 10 to 80 uM after 24 hrs by Western blot analysis; assay type: functional; how it was run: as §2
[21] = system: Porcine epidemic diarrhea virus; assay: Antiviral activity against Porcine epidemic diarrhea virus infected in African green monkey Vero cells assessed as inhibition of virus-induced cytopathic effect at 20 to 80 uM after 3 days; assay type: functional
[22] = system: Porcine epidemic diarrhea virus; assay: Antiviral activity against Porcine epidemic diarrhea virus infected in African green monkey Vero cells assessed as decrease in spike protein expression levels after 24 hrs by Western blot analysis; assay type: functional; how it was run: as §2

## CC(=O)CC[C@@H]1[C@H]2CCC(=O)[C@@H](C(C)C)[C@@H]12
Vero [1]
  Activity: Non-Toxic

## CC(C)(O)[C@@H]1CC[C@@]2(C)CCC[C@]3(CO3)[C@]2(O)[C@@H]1O
[2]
  Activity: Active
Vero [3]
  Activity: Non-Toxic

## C=C(C)[C@H]1CCC(=C)[C@@]2(O)C[C@H](O)C(=C)[C@@H](C1)O2
Vero [4]
  Activity: Toxic

## C=C(C)[C@@H]1CC[C@@]2(C)[C@H](O)C[C@@H](O)C(=C)[C@@H]2C1
Vero [5]
  Activity: Non-Toxic
[2]
  Activity: Active

## C=C1/C=C/[C@H](C(C)C)CCC(=C)[C@H](O)CC1
[6]
  Activity: Dose-dependent effect
Vero [1]
  Activity: Non-Toxic
[7]
  Activity: Active
[8]
  Activity: Active
[9]
  Activity: Active

## CC(C)(O)[C@@H]1C=C2C(CO)=CCC[C@@]2(C)CC1
Vero [4]
  Activity: Toxic

## CC(=O)O[C@@H]1C=C(C)[C@@]2(O)CC=C(C)[C@H]2[C@@H]2OC(=O)[C@H](C)[C@H]21
Vero [10]
  Activity: Toxic

## C=C1C(=O)O[C@@H]2[C@H]3C(C)=CC(=O)C3=C(C)C[C@H](O)[C@@H]12
[11]
  Activity: Active
Vero [4]
  Activity: Toxic

## C=C(C)[C@@H]1CC/C(C)=C\C[C@@H](O)C(=C)[C@@H](O)C1
Vero [5]
  Activity: Non-Toxic
[2]
  Activity: Active

## C=C1CCC[C@@]2(C)CC[C@@H](C(C)(C)O)[C@@H](O)[C@@]12O
[6]
  Activity: Dose-dependent effect
[12]
  Activity: Active
[13]
  Activity: Dose-dependent effect
[14]
  Activity: Active
[15]
  Activity: Active
[16]
  Activity: Active
[17]
  Activity: Active
Vero [5]
  Activity: Non-Toxic
[18]
  Activity: Dose-dependent effect
[19]
  Activity: Dose-dependent effect
[20]
  Activity: Active
[21]
  Activity: Active
[22]
  Activity: Dose-dependent effect

## C=C1CC[C@@H]2[C@H]([C@H]3[C@H]1CC[C@]3(C)O)C2(C)C [SPATHULENOL]
Vero [1]
  Activity: Non-Toxic

## C[C@@H]1CCC(=O)[C@@H]2CC[C@@H](C(C)(C)O)C[C@@]12C
Vero [5]
  Activity: Non-Toxic
[2]
  Activity: Active

## CC(=O)O[C@H]1CC(C)=C2C(=O)C=C(C)[C@@H]2[C@H]2OC(=O)[C@@H](C)[C@@H]21
Vero [10]
  Activity: Toxic

## C=C1CCC[C@]2(C)CC[C@@H](C(C)(C)O)[C@@H](O)[C@@]12O
Vero [5]
  Activity: Non-Toxic
[2]
  Activity: Active

## C=C1CC[C@@H](O)[C@]2(C)C[C@@H]3[C@@H](C(C)C)[C@@H]3[C@@H]12
[6]
  Activity: Dose-dependent effect
Vero [1]
  Activity: Non-Toxic
[7]
  Activity: Active
[8]
  Activity: Active
[9]
  Activity: Active

## CC(C)(O)[C@@H]1CC[C@@]2(C)CCC[C@@]3(CO)O[C@@]23[C@@H]1O
[2]
  Activity: Active
Vero [3]
  Activity: Non-Toxic

## C=C1CC[C@@H](O)[C@]2(C)CC[C@@H](C(C)C)[C@H](O)[C@@H]12
Vero [5]
  Activity: Non-Toxic
[2]
  Activity: Active

## C=C(C)[C@@H]1CC[C@]2(C)C(=C(C)C(=O)C[C@H]2O)C1 [LIGUCYPERONOL]
Vero [1]
  Activity: Non-Toxic
[2]
  Activity: Active
